Data from ChEMBL document CHEMBL4049428, “Exploring Derivatives of Quinazoline Alkaloid l-Vasicine as Cap Groups in the Design and Biological Mechanistic Evaluation of Novel Antitumor Histone Deacetylase Inhibitors” (J Med Chem, 2017).
Calls of active or inactive are those of the source. The rule behind the calls is not given here.

How the values were obtained:
COLO 205 [1] = assay: Cytotoxicity against human COLO205 cells assessed as growth inhibition at 10 uM after 48 hrs by MTT assay; format: functional; details: COLO 205, 48 h, read-out: GI
Procedure, shortened: (§1)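 MTT assay, 48 h exposure; adherent lines seeded 12 h and suspension lines 4 h before compound. Media: RPMI-1640/10% FCS (THP-1, HL-60, Colo-205, Caco-2, A549), DMEM/10% FCS (A549, MIAPaCa-2, MCF-7). MTT 4 h, formazan dissolved in DMSO, absorbance 570 nm. Mean ± S.D of three experiments in triplicate; SAHA 5 µM reference.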

Caco-2 = assay: Cytotoxicity against human Caco2 cells assessed as growth inhibition after 48 hrs by MTT assay; format: functional, cell-based; details: Caco-2, 48 h
HL-60 [2] = assay: Cytotoxicity against human HL60 cells assessed as growth inhibition at 10 uM after 48 hrs by MTT assay; format: functional; details: HL-60, 48 h, read-out: GI; procedure, shortened: as §1
HL-60 [3] = assay: Induction of mitochondrial membrane potential loss in human HL60 cells at 10 uM measured after 48 hrs by Rh123 dye-based flow cytometric analysis (reference value: 5.6%); format: functional
Procedure, shortened: (§2)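 Cells seeded in 6-well plates 2-4 h, then 48 h with compound; Rh-123 1 µM added for the final half hour; cells centrifuged, washed twice in PBS, resuspended in PBS, and Ψm loss quantified by flow cytometry as percentage of cells.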

MIA PaCa-2 = assay: Cytotoxicity against human MIAPaCa2 cells assessed as growth inhibition after 48 hrs by MTT assay; format: functional, cell-based; details: MIA PaCa-2, 48 h; procedure, shortened: as §1
Histone deacetylase 8 = Histone deacetylase 8 (Homo sapiens, UniProt Q9BY41); assay: Inhibition of HDAC 8 in human HeLa nuclear extract using fluorogenic HDAC class 2A substrate measured after 60 mins by fluorometric analysis
Sequence of Histone deacetylase 8 (Q9BY41 whole entry): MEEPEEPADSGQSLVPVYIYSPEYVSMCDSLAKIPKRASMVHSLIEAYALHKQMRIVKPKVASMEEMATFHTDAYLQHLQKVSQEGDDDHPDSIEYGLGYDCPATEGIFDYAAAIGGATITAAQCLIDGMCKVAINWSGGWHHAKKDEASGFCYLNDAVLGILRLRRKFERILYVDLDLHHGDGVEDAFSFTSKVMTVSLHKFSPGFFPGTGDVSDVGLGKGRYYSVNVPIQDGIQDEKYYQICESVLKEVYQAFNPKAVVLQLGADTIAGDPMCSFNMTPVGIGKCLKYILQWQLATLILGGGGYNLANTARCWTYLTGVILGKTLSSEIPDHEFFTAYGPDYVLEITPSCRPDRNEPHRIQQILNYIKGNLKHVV

HL-60 [4] = assay: Cytotoxicity against human HL60 cells assessed as growth inhibition after 48 hrs by MTT assay; format: functional, cell-based; details: HL-60, 48 h
HL-60 [5] = assay: Induction of mitochondrial membrane potential loss in human HL60 cells assessed as intact mitochondrial membrane potential at 0.125 uM measured after 48 hrs by Rh123 dye-based flow cytometric analysis (reference value: 91.3%); format: functional; procedure, shortened: as §2
COLO 205 [6] = assay: Cytotoxicity against human COLO205 cells assessed as growth inhibition after 48 hrs by MTT assay; format: functional, cell-based; details: COLO 205, 48 h
[7] = Cytotoxicity against human FR2 cells assessed as growth inhibition after 48 hrs by MTT assay; format: ADME, cell-based; details: FR2, 48 h
MOLT-4 [8] = assay: Induction of mitochondrial membrane potential loss in human MOLT4 cells at 10 uM measured after 48 hrs by Rh123 dye-based flow cytometric analysis (reference value: 90.4%); format: functional; procedure, shortened: as §2
MOLT-4 [9] = assay: Induction of autophagy in human MOLT4 cells assessed as intracellular LC-3B distribution at 10 uM after 48 hrs by DAPI dye-based immunofluorescent microscopic analysis; format: functional, cell-based
Procedure, shortened: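 After 48 h treatment (SAHA 1.0 µM control), cells put on poly-lysine coverslips, fixed 15 min in 4% paraformaldehyde, permeabilised with 0.1% Triton X-100, blocked in 10% BSA; anti-LC-3B 1:100 for 1 h, Alexa Fluor 488 secondary 1:500 for 1 h, DAPI 1 µg/ml counterstain; imaged with 60X oil objective.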

MOLT-4 [10] = assay: Cytotoxicity against human MOLT4 cells assessed as growth inhibition at 10 uM after 48 hrs by MTT assay; format: functional; details: MOLT-4, 48 h, read-out: GI
MOLT-4 [11] = assay: Induction of mitochondrial membrane potential loss in human MOLT4 cells assessed as intact mitochondrial membrane potential at 0.125 uM measured after 48 hrs by Rh123 dye-based flow cytometric analysis (reference value: 90.4%); format: functional; procedure, shortened: as §2
Homo sapiens [12] = organism: Homo sapiens; assay: Inhibition of HDAC in human MOLT4 cells assessed as increase in acetylated H3K18 levels after 48 hrs by Western blot analysis; format: cell-based
Procedure, shortened: (§3)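 Cells seeded 2-4 h, treated 48 h with graded compound concentrations (SAHA control); histones acid-extracted (HEPES pH 9 buffer, 0.2 N HCl, 1 h on ice), Bradford-normalised, resolved on 18% SDS gels, blotted to PVDF, probed for acetyl-H3K18 and acetyl-H4K5 with H3 and β-actin loading controls; ECL detection.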

Mus musculus = assay: Toxicity in CDF1 mouse assessed as mortality at 50 mg/kg, ip administered for 9 consecutive days measured up to 18 days; format: organism-based; details: in vivo, 432 h
Procedure, shortened: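 P388 leukemia cells were harvested from 6–7-day-old ascites grown in the peritoneum of female DBA/2 mice. Female CDF1 mice (18–23 g) received 5×10^5 cells i.p. on day 0. Next day they were randomized into groups of 7 and dosed i.p. daily for 9 consecutive days; controls got 0.2 ml normal saline. Mortality was followed to day 18, with median survival time and %T/C calculated.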

THP-1 = assay: Cytotoxicity against human THP1 cells assessed as growth inhibition at 10 uM after 48 hrs by MTT assay; format: functional; details: THP-1, 48 h, read-out: GI; procedure, shortened: as §1
MOLT-4 [13] = assay: Induction of reactive oxygen species in human MOLT4 cells at 5 uM measured after 48 hrs by H2DCFDA dye-based flow cytometric analysis (reference value: 1.1%); format: functional
PC-3 = assay: Cytotoxicity against human PC3 cells assessed as growth inhibition after 48 hrs by MTT assay; format: functional, cell-based; details: PC-3, 48 h
Homo sapiens [14] = organism: Homo sapiens; assay: Inhibition of HDAC in human HL60 cells assessed as increase in acetylated H4K5 levels after 48 hrs by Western blot analysis; format: cell-based; procedure, shortened: as §3
MOLT-4 [15] = assay: Induction of reactive oxygen species in human MOLT4 cells at 10 uM measured after 48 hrs by H2DCFDA dye-based flow cytometric analysis (reference value: 1.1%); format: functional
MOLT-4 [16] = assay: Induction of mitochondrial membrane potential loss in human MOLT4 cells at 1 uM measured after 48 hrs by Rh123 dye-based flow cytometric analysis (reference value: 9.6%); format: functional; procedure, shortened: as §2
HL-60 [17] = assay: Induction of mitochondrial membrane potential loss in human HL60 cells at 1 uM measured after 48 hrs by Rh123 dye-based flow cytometric analysis (reference value: 5.6%); format: functional; procedure, shortened: as §2
MCF7 = assay: Cytotoxicity against human MCF7 cells assessed as growth inhibition at 10 uM after 48 hrs by MTT assay; format: functional; details: MCF7, 48 h, read-out: GI; procedure, shortened: as §1
Homo sapiens [18] = organism: Homo sapiens; assay: Inhibition of HDAC in human HL60 cells assessed as increase in acetylated H3K18 levels after 48 hrs by Western blot analysis; format: cell-based; procedure, shortened: as §3
Histone deacetylase 11 = Histone deacetylase 11 (Homo sapiens, UniProt Q96DB2); assay: Inhibition of HDAC 11 in human HeLa nuclear extract using fluorogenic HDAC class 2A substrate measured after 60 mins by fluorometric analysis
Sequence of Histone deacetylase 11 (Q96DB2 whole entry): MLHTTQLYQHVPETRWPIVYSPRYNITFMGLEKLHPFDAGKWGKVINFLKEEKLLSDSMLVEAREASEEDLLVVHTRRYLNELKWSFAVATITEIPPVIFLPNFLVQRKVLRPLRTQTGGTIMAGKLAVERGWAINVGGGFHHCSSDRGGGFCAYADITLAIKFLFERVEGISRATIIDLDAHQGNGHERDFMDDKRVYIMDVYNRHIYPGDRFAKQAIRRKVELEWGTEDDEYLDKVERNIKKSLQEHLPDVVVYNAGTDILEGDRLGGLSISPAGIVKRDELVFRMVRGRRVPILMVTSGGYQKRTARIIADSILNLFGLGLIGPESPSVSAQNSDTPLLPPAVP

HL-60 [19] = assay: Induction of reactive oxygen species in human HL60 cells at 0.125 uM measured after 48 hrs by H2DCFDA dye-based flow cytometric analysis (reference value: 0.4%); format: functional
Histone deacetylase 9 = Histone deacetylase 9 (Homo sapiens, UniProt Q9UKV0); assay: Inhibition of HDAC 9 in human HeLa nuclear extract using fluorogenic HDAC class 2A substrate measured after 60 mins by fluorometric analysis
Sequence of Histone deacetylase 9 (Q9UKV0 whole entry): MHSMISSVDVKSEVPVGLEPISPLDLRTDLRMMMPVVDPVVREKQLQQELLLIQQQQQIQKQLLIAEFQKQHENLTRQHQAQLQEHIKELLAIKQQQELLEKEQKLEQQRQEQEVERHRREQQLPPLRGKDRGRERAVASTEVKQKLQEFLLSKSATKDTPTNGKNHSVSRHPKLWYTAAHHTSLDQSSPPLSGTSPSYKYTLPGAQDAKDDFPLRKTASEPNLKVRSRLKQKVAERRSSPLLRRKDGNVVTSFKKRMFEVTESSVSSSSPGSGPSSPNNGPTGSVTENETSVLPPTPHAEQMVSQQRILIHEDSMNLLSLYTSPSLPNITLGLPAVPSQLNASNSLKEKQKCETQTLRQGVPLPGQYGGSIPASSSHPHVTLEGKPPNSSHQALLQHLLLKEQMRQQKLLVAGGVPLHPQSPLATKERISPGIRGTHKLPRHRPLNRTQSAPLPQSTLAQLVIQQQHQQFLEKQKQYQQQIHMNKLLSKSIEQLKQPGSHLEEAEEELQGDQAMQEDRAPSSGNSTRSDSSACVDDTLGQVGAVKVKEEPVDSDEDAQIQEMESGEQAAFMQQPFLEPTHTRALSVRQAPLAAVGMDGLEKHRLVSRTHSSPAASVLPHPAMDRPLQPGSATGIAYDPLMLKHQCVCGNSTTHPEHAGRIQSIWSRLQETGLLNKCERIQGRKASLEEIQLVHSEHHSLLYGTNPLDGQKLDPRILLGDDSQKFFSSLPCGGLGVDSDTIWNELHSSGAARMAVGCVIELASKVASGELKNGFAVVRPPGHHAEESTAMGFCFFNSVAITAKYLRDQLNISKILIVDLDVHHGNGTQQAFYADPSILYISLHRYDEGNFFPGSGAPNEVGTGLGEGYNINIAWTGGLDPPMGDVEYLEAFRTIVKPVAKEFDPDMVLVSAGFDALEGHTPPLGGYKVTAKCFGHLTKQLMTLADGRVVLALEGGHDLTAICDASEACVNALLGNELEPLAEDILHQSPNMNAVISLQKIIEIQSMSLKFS

Histone deacetylase 3 = Histone deacetylase 3 (Homo sapiens, UniProt O15379); assay: Inhibition of HDAC 3 in human HeLa nuclear extract using HDAC substrate-3 measured after 60 mins by fluorometric analysis
Sequence of Histone deacetylase 3 (O15379 whole entry): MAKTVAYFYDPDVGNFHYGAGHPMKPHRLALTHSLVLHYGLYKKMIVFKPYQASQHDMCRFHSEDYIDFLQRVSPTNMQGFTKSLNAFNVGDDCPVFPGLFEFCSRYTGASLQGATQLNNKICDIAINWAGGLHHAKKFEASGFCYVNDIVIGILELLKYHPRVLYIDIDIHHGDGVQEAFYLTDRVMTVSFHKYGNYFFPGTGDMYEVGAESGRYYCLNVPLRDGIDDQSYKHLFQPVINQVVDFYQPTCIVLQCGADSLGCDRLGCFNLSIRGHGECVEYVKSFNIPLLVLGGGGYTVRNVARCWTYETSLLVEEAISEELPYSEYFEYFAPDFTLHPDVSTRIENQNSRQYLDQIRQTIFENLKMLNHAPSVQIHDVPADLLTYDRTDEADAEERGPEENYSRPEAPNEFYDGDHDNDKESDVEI

O=C(CCCCCCC(=O)Nc1ccccc1CN1CC[C@H](O)C1)NO
inhibition of growth at 10 µM (COLO 205 [1]): 92% | IC50 (Caco-2): 6000 nM | inhibition of growth at 10 µM (HL-60 [2]): 95% | Activity (HL-60 [3]): 32% | IC50 (MIA PaCa-2): 1000 nM | IC50 (Histone deacetylase 8): 211 nM | IC50 (HL-60 [4]): 1000 nM | Activity (HL-60 [5]): 89% | IC50 (COLO 205 [6]): 600 nM | IC50 [7]: 23000 nM | Activity (MOLT-4 [8]): 32.5% | Activity (MOLT-4 [9]): Active | inhibition of growth at 10 µM (MOLT-4 [10]): 91% | Activity (MOLT-4 [11]): 97.6% | inhibition (Homo sapiens [12]): Dose-dependent effect | Activity (Mus musculus): Non-Toxic | inhibition of growth at 10 µM (THP-1): 94% | Activity (MOLT-4 [13]): 1.9% | IC50 (PC-3): 19000 nM | inhibition (Homo sapiens [14]): Dose-dependent effect | Activity (MOLT-4 [15]): 0.9% | Activity (MOLT-4 [16]): 4.9% | Activity (HL-60 [17]): 6.2% | inhibition of growth at 10 µM (MCF7): 93% | inhibition (Homo sapiens [18]): Dose-dependent effect | IC50 (Histone deacetylase 11): > 10000 nM | Activity (HL-60 [19]): 1% | IC50 (Histone deacetylase 9): > 10000 nM | IC50 (Histone deacetylase 3): 368 nM
